From ChEMBL document CHEMBL4406821, “Novel dual inhibitors targeting CDK4 and VEGFR2 synergistically suppressed cancer progression and angiogenesis” (Eur J Med Chem, 2019)
The source made the active and inactive calls. The rule behind the calls is not given here.

What was measured:
[1] = target: Dual specificity mitogen-activated protein kinase kinase 3 (Homo sapiens) (UniProt P46734); test: Inhibition of recombinant human MKK3 at 1 uM incubated for 40 mins in presence of [gamma-33P]-ATP by scintillation counting method relative to control
[2] = Toxicity in BALB/c mouse assessed as effect on blood parameter by measuring basophils content at 40 mg/kg, po administered once two days for 4 times by hematology analyzer; conditions: in vivo
[3] = target: Vascular endothelial growth factor receptor 2 (Homo sapiens, UniProt P35968); test: Inhibition of VEGFR2 in HUVEC cells assessed as reduction in VEGFR2 phosphorylation at 20 to 40 nM incubated for 48 hrs by Western blot analysis; type: cell-based
Summary of the method: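 HUVECs were maintained in 1640 medium with 10% FBS. They were treated with graded concentrations for 48 h, PBS-washed and lysed in RIPA buffer. Immunoblots were probed for total and phospho VEGFR2, STAT3, Akt, Erk1 and Src, each at 1:1000. β-actin served as loading control.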

[4] = Toxicity in NOD/SCID BALB/c mouse xenografted with human SiHa cells assessed as effect on blood parameter by measuring neutrophils content at 40 mg/kg, po administered once two days for 4 times by hematology analyzer; type: organism-based; conditions: in vivo
[5] = target: Ephrin type-A receptor 1 (Homo sapiens) (UniProt P21709); test: Inhibition of recombinant human EPhA1 (568 to end residues) at 1 uM using KKKSPGEYVNIEFG as substrate incubated for 40 mins in presence of [gamma-33P]-ATP by scintillation counting method relative to control
Chain of Ephrin type-A receptor 1 (Homo sapiens) (P21709 whole entry): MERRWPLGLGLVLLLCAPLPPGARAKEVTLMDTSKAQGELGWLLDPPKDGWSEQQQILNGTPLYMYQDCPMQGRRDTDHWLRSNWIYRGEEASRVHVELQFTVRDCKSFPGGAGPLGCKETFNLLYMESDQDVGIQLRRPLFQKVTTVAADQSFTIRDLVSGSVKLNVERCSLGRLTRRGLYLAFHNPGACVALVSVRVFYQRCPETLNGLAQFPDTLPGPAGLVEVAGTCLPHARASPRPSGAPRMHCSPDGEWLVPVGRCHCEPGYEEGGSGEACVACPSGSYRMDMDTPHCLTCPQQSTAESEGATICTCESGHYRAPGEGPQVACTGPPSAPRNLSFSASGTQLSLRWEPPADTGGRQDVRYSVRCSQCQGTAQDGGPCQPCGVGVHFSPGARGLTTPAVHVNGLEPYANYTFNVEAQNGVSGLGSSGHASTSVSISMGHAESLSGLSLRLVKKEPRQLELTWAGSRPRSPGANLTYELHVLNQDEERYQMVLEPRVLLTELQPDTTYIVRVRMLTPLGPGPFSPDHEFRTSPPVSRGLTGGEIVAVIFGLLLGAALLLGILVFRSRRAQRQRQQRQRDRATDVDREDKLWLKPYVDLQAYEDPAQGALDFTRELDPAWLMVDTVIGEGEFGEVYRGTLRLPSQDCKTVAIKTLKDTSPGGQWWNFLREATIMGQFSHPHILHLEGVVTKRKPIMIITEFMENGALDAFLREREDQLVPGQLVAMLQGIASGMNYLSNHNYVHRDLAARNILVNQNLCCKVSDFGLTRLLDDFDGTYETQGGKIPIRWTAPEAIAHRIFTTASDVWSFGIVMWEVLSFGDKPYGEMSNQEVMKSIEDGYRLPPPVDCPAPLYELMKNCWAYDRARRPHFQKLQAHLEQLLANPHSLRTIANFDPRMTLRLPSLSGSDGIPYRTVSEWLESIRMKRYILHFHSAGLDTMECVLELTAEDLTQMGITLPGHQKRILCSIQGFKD

[6] = target: Serine/threonine-protein kinase PAK 3 (Homo sapiens) (UniProt O75914); test: Inhibition of recombinant human full length PAK3 at 1 uM using RRRLSFAEPG as substrate incubated for 40 mins in presence of [gamma-33P]-ATP by scintillation counting method relative to control
Chain of Serine/threonine-protein kinase PAK 3 (Homo sapiens) (O75914 whole entry, looked up): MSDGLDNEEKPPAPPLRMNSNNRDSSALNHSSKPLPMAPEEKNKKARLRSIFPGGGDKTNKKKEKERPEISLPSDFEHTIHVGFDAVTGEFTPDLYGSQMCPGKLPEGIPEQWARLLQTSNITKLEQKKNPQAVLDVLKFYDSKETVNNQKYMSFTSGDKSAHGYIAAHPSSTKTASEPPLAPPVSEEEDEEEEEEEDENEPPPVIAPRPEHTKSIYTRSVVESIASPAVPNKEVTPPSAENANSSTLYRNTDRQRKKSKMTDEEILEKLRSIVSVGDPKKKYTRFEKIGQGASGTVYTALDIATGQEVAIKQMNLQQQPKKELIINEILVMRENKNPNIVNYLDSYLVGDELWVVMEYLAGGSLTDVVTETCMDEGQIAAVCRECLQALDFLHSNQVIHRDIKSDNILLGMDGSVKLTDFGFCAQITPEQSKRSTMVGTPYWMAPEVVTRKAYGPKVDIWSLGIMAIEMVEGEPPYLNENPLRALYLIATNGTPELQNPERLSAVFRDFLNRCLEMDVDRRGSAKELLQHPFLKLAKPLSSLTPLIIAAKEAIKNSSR
Summary of the method: (§1)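 Tested at a single 1 uM in an outsourced commercial kinase-profiling panel, read as percent inhibition. Each value is the mean of two independent experiments.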

[7] = Toxicity in NOD/SCID BALB/c mouse xenografted with human SiHa cells assessed as toxic effects in brain at 40 mg/kg, po administered for 48 hrs by hematoxylin and eosin staining method; type: organism-based; conditions: in vivo
[8] = target: Fibroblast growth factor receptor 2 (Homo sapiens) (UniProt P21802); test: Inhibition of recombinant human FGFR2 (456 to 770 residues) at 1 uM using poly(Glu, Tyr) 4:1 as substrate incubated for 40 mins in presence of [gamma-33P]-ATP by scintillation counting method relative to control
[9] = target: Dual specificity mitogen-activated protein kinase kinase 4 (Mus musculus) (UniProt P47809); test: Inhibition of recombinant mouse MKK4 (34 to end residues) at 1 uM using unactive JNK1a1 as substrate incubated for 40 mins in presence of [gamma-33P]-ATP by scintillation counting method relative to control
[10] = target: Serine/threonine-protein kinase MARK1 (Homo sapiens) (UniProt Q9P0L2); test: Inhibition of recombinant human MARK1 (2 to end residues) at 1 uM using KKKVSRSGLYRSPSMPENLNRPR as substrate incubated for 40 mins in presence of [gamma-33P]-ATP by scintillation counting method relative to control
Chain of Serine/threonine-protein kinase MARK1 (Homo sapiens) (Q9P0L2 whole entry, looked up): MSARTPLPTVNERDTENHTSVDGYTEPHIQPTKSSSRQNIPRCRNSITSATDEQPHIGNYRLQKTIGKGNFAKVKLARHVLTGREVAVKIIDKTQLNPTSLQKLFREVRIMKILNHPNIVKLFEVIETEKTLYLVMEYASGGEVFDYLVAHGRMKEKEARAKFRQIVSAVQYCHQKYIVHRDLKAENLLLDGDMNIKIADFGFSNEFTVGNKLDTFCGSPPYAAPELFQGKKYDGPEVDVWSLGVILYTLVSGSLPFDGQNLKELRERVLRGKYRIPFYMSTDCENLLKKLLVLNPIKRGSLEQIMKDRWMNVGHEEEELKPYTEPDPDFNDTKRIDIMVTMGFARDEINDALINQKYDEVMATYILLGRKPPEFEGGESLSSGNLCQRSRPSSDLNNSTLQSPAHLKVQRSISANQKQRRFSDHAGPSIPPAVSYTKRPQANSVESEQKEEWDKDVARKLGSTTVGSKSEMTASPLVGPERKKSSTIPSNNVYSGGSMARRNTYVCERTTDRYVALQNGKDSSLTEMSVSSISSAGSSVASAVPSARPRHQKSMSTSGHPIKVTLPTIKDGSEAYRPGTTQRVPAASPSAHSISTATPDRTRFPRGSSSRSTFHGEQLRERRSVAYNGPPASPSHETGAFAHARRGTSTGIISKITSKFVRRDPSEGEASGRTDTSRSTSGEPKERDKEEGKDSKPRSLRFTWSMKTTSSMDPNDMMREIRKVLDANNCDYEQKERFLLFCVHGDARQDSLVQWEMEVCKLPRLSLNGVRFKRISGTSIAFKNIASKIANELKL

[11] = target: Serine/threonine-protein kinase 32B (Homo sapiens) (UniProt Q9NY57); test: Inhibition of recombinant human full length STK32B at 1 uM using casein as substrate incubated for 40 mins in presence of [gamma-33P]-ATP by scintillation counting method relative to control
Chain of Serine/threonine-protein kinase 32B (Homo sapiens) (Q9NY57 whole entry): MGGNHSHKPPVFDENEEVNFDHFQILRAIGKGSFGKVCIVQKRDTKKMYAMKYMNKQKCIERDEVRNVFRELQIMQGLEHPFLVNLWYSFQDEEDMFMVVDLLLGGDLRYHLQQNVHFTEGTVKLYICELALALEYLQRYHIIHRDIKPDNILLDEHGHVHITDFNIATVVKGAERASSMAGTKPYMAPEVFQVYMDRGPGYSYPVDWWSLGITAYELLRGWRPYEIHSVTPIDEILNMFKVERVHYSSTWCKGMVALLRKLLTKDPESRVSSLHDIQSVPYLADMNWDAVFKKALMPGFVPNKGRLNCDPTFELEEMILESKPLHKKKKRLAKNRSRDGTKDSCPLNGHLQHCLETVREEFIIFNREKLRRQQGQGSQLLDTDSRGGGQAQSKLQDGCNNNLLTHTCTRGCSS

[12] = target: Casein kinase II subunit alpha' (Homo sapiens) (UniProt P19784); test: Inhibition of recombinant human full length CK2alpha2 at 1 uM using RRRDDDSDDD as substrate incubated for 40 mins in presence of [gamma-33P]-ATP by scintillation counting method relative to control
Chain of Casein kinase II subunit alpha' (Homo sapiens) (P19784 whole entry, looked up): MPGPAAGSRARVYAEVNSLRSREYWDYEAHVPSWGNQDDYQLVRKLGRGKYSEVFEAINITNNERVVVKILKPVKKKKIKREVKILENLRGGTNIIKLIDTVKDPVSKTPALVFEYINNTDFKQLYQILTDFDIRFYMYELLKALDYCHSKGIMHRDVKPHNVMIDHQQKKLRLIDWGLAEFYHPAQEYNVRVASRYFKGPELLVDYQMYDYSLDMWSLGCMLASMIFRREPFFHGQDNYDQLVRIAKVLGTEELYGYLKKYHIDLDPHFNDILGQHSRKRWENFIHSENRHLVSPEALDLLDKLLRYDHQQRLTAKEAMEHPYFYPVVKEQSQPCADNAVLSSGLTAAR

[13] = target: Serine/threonine-protein kinase NIM1 (Homo sapiens) (UniProt Q8IY84); test: Inhibition of recombinant human full length NIM1 at 1 uM using KKKVSRSGLYRSPSMPENLNRPR as substrate incubated for 40 mins in presence of [gamma-33P]-ATP by scintillation counting method relative to control
Chain of Serine/threonine-protein kinase NIM1 (Homo sapiens) (Q8IY84 whole entry): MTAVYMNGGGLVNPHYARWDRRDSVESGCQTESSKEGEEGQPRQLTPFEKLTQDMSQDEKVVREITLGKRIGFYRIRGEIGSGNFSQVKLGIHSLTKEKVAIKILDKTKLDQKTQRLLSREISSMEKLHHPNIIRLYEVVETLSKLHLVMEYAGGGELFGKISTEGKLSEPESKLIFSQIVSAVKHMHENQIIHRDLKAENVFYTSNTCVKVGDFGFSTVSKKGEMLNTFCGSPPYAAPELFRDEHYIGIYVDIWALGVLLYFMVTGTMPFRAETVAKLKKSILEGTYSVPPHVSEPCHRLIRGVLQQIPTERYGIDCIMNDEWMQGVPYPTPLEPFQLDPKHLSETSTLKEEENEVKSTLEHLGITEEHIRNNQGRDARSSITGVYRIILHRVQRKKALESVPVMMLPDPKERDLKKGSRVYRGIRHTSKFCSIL

SiHa [14] = test: Induction of apoptosis in human SiHa cells assessed as increase in early apoptotic cells at 20 to 40 nM incubated for 48 hrs by annexin V FITC and propidium iodide staining based flow cytometry; type: functional, cell-based
Summary of the method: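 Annexin V-FITC/PI double staining with flow-cytometric readout. MDA-MB-231, T-47D, SiHa and HeLa cells were treated with graded concentrations for 48 h. MDA-MB-231 and T-47D were grown in DMEM and SiHa in 1640 medium, each with 10% FBS and 1% penicillin/streptomycin at 37°C under 5% CO2. Early- and late-stage apoptotic fractions were scored.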

SiHa [15] = test: Induction of apoptosis in human SiHa cells assessed as decrease in Rb phosphorylation incubated for 48 hrs by Western blot analysis; type: functional, cell-based
Summary of the method: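 Cancer cells were exposed to graded concentrations for 48 h, washed three times in PBS and lysed in RIPA buffer. Immunoblots were probed with anti-Rb, anti-phospho-Rb, anti-Ki67 and anti-Bcl-2, each at 1:1000. β-actin served as loading control.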

T47D = test: Inhibition of colony formation in human T47D cells at 20 to 40 nM incubated for 5 days by crystal violet staining based light microscopy; type: functional, cell-based
Summary of the method: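 MDA-MB-231, T-47D, SiHa and HeLa cells seeded at 4×10^3/well and cultured with varying concentrations of drug or vehicle for 5 days. Fixed in 20% methanol, stained with 0.5% crystal violet, photographed under light microscopy. DMEM (T-47D) with 10% FBS, 37°C, 5% CO2.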

MDA-MB-231 = test: Induction of apoptosis in human MDA-MB-231 cells assessed as decrease in Bcl2 expression at 20 to 40 nM incubated for 48 hrs by Western blot analysis; type: functional, cell-based
Summary of the method: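 Cells were treated for 48 h, washed three times with PBS, and lysed in RIPA buffer. Immunoblots used anti-Rb, anti-phospho-Rb, anti-Ki67 and anti-Bcl-2 (each 1:1000), with β-actin as loading control.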

[16] = target: Serine/threonine-protein kinase TBK1 (Homo sapiens) (UniProt Q9UHD2); test: Inhibition of recombinant human full length TBK1 at 1 uM using KRRRALS(p)VASLPGL as substrate incubated for 40 mins in presence of [gamma-33P]-ATP by scintillation counting method relative to control
Chain of Serine/threonine-protein kinase TBK1 (Homo sapiens) (Q9UHD2 whole entry, the tested form may be a part): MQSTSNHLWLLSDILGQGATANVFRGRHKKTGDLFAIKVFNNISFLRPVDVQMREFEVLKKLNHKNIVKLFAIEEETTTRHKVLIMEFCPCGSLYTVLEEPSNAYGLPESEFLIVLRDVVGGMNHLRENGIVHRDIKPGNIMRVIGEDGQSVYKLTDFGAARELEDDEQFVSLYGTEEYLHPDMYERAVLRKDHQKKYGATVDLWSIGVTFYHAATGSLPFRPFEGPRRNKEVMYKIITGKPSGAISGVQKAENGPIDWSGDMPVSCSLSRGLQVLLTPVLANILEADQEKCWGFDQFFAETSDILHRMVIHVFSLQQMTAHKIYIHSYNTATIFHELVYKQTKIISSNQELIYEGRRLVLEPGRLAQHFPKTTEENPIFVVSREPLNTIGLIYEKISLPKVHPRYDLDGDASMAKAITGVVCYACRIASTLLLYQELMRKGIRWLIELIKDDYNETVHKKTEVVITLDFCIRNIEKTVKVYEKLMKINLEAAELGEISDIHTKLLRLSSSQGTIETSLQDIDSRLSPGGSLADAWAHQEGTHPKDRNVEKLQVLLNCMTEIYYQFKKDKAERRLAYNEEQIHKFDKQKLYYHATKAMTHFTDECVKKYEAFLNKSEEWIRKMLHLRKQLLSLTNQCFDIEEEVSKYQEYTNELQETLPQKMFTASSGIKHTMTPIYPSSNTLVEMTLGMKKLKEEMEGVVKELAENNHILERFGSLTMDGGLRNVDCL

[17] = target: Myotonin-protein kinase (Homo sapiens) (UniProt Q09013); test: Inhibition of recombinant human DMPK (1 to 549 residues) at 1 uM using KKSRGDYMTMQIG as substrate incubated for 40 mins in presence of [gamma-33P]-ATP by scintillation counting method relative to control
Chain of Myotonin-protein kinase (Homo sapiens) (Q09013 whole entry, the tested form may be a part): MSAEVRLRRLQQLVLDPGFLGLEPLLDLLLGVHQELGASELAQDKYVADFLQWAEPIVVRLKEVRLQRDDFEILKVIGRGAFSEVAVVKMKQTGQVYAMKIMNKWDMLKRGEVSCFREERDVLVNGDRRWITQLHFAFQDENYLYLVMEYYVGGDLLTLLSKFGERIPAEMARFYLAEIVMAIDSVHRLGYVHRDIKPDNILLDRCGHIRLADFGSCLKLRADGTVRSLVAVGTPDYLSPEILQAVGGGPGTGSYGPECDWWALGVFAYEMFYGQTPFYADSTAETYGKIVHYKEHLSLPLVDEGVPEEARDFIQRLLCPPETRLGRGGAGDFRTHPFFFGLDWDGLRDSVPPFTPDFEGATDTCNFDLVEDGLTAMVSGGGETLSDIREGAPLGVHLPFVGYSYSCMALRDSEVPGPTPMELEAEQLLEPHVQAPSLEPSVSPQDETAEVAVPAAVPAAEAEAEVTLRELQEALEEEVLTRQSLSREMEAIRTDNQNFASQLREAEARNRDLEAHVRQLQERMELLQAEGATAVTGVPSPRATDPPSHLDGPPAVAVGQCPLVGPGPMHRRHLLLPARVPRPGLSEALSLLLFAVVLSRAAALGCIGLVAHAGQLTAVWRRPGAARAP
Summary of the method: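 Kinase panel profiling at 1 μM performed by Eurofins KinaseProfiler; percent inhibition reported as mean of two independent experiments.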

[18] = tested on: Platelet-derived growth factor receptor alpha (Homo sapiens), P16234 [D842V]; test: Inhibition of recombinant human PDGFRalpha D842V mutant (550 to end residues) at 1 uM using GGMEDIYFEFMGGKKK as substrate incubated for 40 mins in presence of [gamma-33P]-ATP by scintillation counting method relative to control; summary of the method: as §1

## Cc1ccc(NC(=O)C2(C(=O)Nc3ccc(Nc4ncc(F)c(-c5cc(F)c6nc(C)n(C(C)C)c6c5)n4)cc3)CC2)cc1
[1]
  inhibition: 8%
[2]
  Activity: Non-Toxic
[3]
  inhibition: Active
[4]
  Activity: Non-Toxic
[5]
  inhibition: 73%
[6]
  inhibition: 0%
[7]
  Activity: Non-Toxic
[8]
  inhibition: 4%
[9]
  inhibition: 12%
[10]
  inhibition: 74%
[11]
  inhibition: 2%
[12]
  inhibition: 72%
[13]
  inhibition: 66%
SiHa [14]
  Activity: Active
SiHa [15]
  Activity: Dose-dependent effect
T47D
  inhibition: Active
MDA-MB-231
  Activity: Active
[16]
  inhibition: 9%
[17]
  inhibition: 10%
[18]
  inhibition: 48%
